# Measurements from ChEMBL document CHEMBL1123272, “Comparison of (-)-eseroline with (+)-eseroline and dihydroseco analogues in antinociceptive assays: confirmation of rubreserine structure by X-ray analysis” (1986).
# Calls of active or inactive are those of the source. No cut-off for these calls is given here.
# Columns and labels:
# Mus musculus [1] = assay: Compound was tested in vivo for narcotic antagonist activity (dose in sc, mg/kg) in mice using tail flick antagonism assay; I = Inactive at 1,10, 30 mg/kg; assay type: functional, organism-based; design: dose 30 mg/kg
# Procedure, shortened: (§1)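 Mouse tail-flick antagonism assay against morphine, with the test compound given subcutaneously and doses in mg/kg. It was run by an outside laboratory (Medical College of Virginia).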
# Mus musculus [2] = assay: Compound was tested in vivo for narcotic agonist activity (dose in sc, mg/kg) in mice using hot plate assay; I = Inactive at 1,10, 30 mg/kg; assay type: functional, organism-based; design: dose 30 mg/kg
# Mus musculus [3] = assay: Compound was tested in vivo for narcotic agonist activity (dose in sc, mg/kg) in mice using tail flick assay; I = Inactive at 1,10, 30 mg/kg; assay type: functional, organism-based; design: dose 30 mg/kg
# Mus musculus [4] = assay: Compound was tested in vivo for narcotic agonist activity (dose in sc, mg/kg) in mice using phenylquinone assay.; assay type: functional
# Mus musculus [5] = assay: Compound was tested in vivo for narcotic antagonist activity (dose in sc, mg/kg) in mice using tail flick antagonism assay; assay type: functional; procedure, shortened: as §1
# Mus musculus [6] = assay: Compound was tested in vivo for narcotic agonist activity (dose in sc, mg/kg) in mice using phenylquinone assay; I = Inactive at 1,10, 30 mg/kg; assay type: functional, organism-based; design: dose 30 mg/kg
# Mus musculus [7] = assay: Compound was tested in vivo for narcotic agonist activity (dose in sc, mg/kg) in mice using phenylquinone assay; assay type: functional
# Mus musculus [8] = assay: Compound was tested in vivo for narcotic antagonist activity (dose in sc, mg/kg) in mice using tail flick antagonism assay; I =inactive at 1, 10, 30 mg/kg; assay type: functional, organism-based; design: dose 30 mg/kg; procedure, shortened: as §1
# Mus musculus [9] = assay: Compound was tested in vivo for narcotic agonist activity (dose in sc, mg/kg) in mice using hot plate assay; assay type: functional
# Procedure, shortened: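 Mouse hot-plate test for narcotic agonist activity with subcutaneous dosing. Values are in mg/kg with 95% confidence limits.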
# Mus musculus [10] = assay: Compound was tested in vivo for narcotic agonist activity (dose in sc, mg/kg) in mice using tail flick assay; assay type: functional
# Mus musculus [11] = assay: Compound was tested in vivo for narcotic agonist activity (dose in sc, mg/kg) in mice using tail flick assay.; assay type: functional
Structure (SMILES),Activity (Mus musculus [1]),Activity (Mus musculus [2]),Activity (Mus musculus [3]),Activity (Mus musculus [4]),Activity (Mus musculus [9]),also measured
CN1CC[C@]2(C)c3cc(O)ccc3N(C)[C@H]12,inactive,inactive,inactive,2.3,–,–
C=CCN1CC[C@]23c4c5ccc(O)c4O[C@H]2C(=O)CC[C@@]3(O)[C@H]1C5 [NALOXONE],–,inactive,inactive,–,–,Activity (Mus musculus [5]): 0.03; Activity (Mus musculus [6]): inactive
CN1c2ccc(O)cc2[C@]2(C)CCN[C@H]12,–,inactive,–,–,–,–
CN1CC[C@]23c4c5ccc(O)c4O[C@H]2[C@@H](O)C=C[C@H]3[C@H]1C5 [MORPHINE],–,–,–,–,1.3,Activity (Mus musculus [7]): 0.23; Activity (Mus musculus [8]): inactive; Activity (Mus musculus [10]): 5.8
CN1CC[C@@]2(C)c3cc(O)ccc3N(C)[C@@H]12,inactive,–,–,0.7,1.6,Activity (Mus musculus [11]): 2.3
